# Laboratory results: ChEMBL document CHEMBL4033799, “Stable and Long-Lasting, Novel Bicyclic Peptide Plasma Kallikrein Inhibitors for the Treatment of Diabetic Macular Edema” (J Med Chem, 2018)
# Active and inactive are the calls of the source. No cut-off for these calls is given here.
# Key:
# Rattus norvegicus [1] = assay: Antiinflammatory activity in Sprague-Dawley rat assessed as inhibition carrageenan-induced paw edema at 30 mg/kg, ip pretreated for 15 mins followed by carrageenan challenge measured at 4 hrs post carrageenan challenge; format: functional
# Procedure, shortened: (§1)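 Male Sprague-Dawley rats received peptide IP (30, 10 or 3 mg/kg), or indomethacin IP at 5 mg/kg, 15 min before subplantar carrageenan. Paw volume was followed over time against a vehicle group.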
# Plasma = assay: Anti-coagulating activity in factor 8-deficient human plasma assessed as increase in coagulation time at 10 uM by aPTT assay; format: functional
# Procedure, shortened: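 Clotting time measured on a coagulation analyzer using actin FS, 0.025 M CaCl2, FVIII-deficient human plasma and Owren's Veronal Buffer pH 7.35, run per the manufacturer's instructions. Peptide tested from zero (vehicle) up to 10 μM. Each point is the mean ± SD of triplicates.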
# Rattus norvegicus [2] = assay: Antiinflammatory activity in Sprague-Dawley rat assessed as inhibition carrageenan-induced paw edema at 30 mg/kg, ip pretreated for 15 mins followed by carrageenan challenge measured at 2 hrs post carrageenan challenge; format: functional; procedure, shortened: as §1
# Rattus norvegicus [3] = assay: Antidiabetic activity in STZ-induced diabetic Brown-Norway rat model assessed as reduction in retinal vascular leakage at 100 ug/eye administered via ivt measured at 4 weeks post diabetes onset relative to control; format: functional
# Procedure, shortened: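 Diabetes was induced with STZ in male Brown-Norway rats. Peptide was given intravitreally at 100 μg/eye. Retinal vascular permeability was read as FITC-BSA extravasation 4 weeks after diabetes onset and compared with vehicle-treated diabetic rats. A soluble VEGF-trap served as positive control.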
# Rattus norvegicus [4] = assay: Antiinflammatory activity in Sprague-Dawley rat assessed as inhibition carrageenan-induced paw edema at 30 mg/kg, ip pretreated for 15 mins followed by carrageenan challenge measured at 1 hr post carrageenan challenge; format: functional; procedure, shortened: as §1
# Cathepsin G = molecular target: T1, Cathepsin G (Homo sapiens, UniProt P08311); assay: Inhibition of recombinant human Cathepsin-G
# T1 sequence (P08311 whole entry): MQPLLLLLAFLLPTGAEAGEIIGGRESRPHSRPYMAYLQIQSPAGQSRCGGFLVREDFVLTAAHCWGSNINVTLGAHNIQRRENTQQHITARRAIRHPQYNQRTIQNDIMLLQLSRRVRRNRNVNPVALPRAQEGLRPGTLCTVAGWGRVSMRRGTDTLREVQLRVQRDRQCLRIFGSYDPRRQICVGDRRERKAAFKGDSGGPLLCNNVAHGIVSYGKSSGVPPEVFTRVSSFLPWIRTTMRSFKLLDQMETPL
# Procedure, shortened: (§2)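 Panel of human serine proteases. Substrates and assay conditions followed each supplier's recommendations. Peptides were first screened at 50 μM. Where inhibition was detectable, hydrolytic activity was measured across a range of peptide concentrations. Ki was obtained by fitting to the tight-binding inhibitor rate equation.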
# Oryctolagus cuniculus = species on record: Oryctolagus cuniculus; assay: Inhibition of plasma kallikrein in rabbit plasma using HMWK as substrate assessed as suppression of kaolin-activated protein induced bradykinin release at 2 uM preincubated for 15 mins followed by substrate addition measured after 15 min by ELISA
# Mus musculus = assay: Antidiabetic activity in STZ-induced diabetic C57BL/6J mouse model assessed as reduction in retinal vascular permeability at 100 ug administered 4 times via ivt measured at 8 weeks post diabetes onset relative to control; format: functional
# Procedure, shortened: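 Diabetes was induced with STZ in male C57BL/6J mice. Peptide was given as repeated intravitreal injections (4 × 100 μg). Retinal permeability was read as FITC-BSA extravasation 8 weeks after diabetes onset and compared with vehicle-treated diabetic mice. The anti-VEGFR2 antibody DC101 (6.2 μg/eye, single dose) served as positive control.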
# Rattus norvegicus [5] = assay: Antiinflammatory activity in ip dosed Sprague-Dawley rat carrageenan-induced paw edema model assessed as inhibition of edema pretreated for 15 mins followed by carrageenan challenge measured up to 6 hrs; format: functional, organism-based; procedure, shortened: as §1
# Coagulation factor X = Coagulation factor X (Homo sapiens, UniProt P00742); assay: Inhibition of recombinant human C-terminal 10His-tagged factor Xa (24 to 488 residues) expressed in baculovirus derived insect sf21 cells using fluorogenic Mca-RPKPVE-Nval-WRK(Dnp)-NH2 peptide as substrate by fluorescence based assay
# Procedure, shortened: (§3)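 Human serine proteases were assayed with substrates and conditions set by each supplier's recommendations. Peptides were first screened at 50 μM. Where inhibition was detected, Ki was determined from activity across peptide concentrations using a tight-binding rate equation.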
# Prothrombin = Prothrombin (Homo sapiens, UniProt P00734); assay: Inhibition of recombinant human alpha thrombin using fluorogenic peptide as substrate by fluorescence based assay; procedure, shortened: as §2
# Kallikrein-6 = Kallikrein-6 (Homo sapiens, UniProt Q92876); assay: Inhibition of recombinant human C-terminal His-tagged KLK6 isoform 1 (1 to 244 residues) expressed in HEK293 cells using fluorogenic Boc-QARAMC peptide as substrate by fluorescence based assay; procedure, shortened: as §3
# Rattus norvegicus [6] = assay: Antiinflammatory activity in Sprague-Dawley rat carrageenan-induced paw edema model assessed as inhibition of paw edema AUC (0 to 2 hrs) at 10 to 30 mg/kg, ip pretreated for 15 mins followed by carrageenan challenge; format: functional, organism-based; procedure, shortened: as §1
# [7] = molecular target: T2, Complement C1s subcomponent (Homo sapiens, UniProt P09871); assay: Inhibition of recombinant human C-terminal 6His-tagged complement component C1s (1 to 688 residues) expressed in mouse NS0 cells using fluorogenic Z-Lys-SBzl peptide as substrate after 5 mins by fluorescence based assay; procedure, shortened: as §3
# T2 sequence (P09871 whole entry): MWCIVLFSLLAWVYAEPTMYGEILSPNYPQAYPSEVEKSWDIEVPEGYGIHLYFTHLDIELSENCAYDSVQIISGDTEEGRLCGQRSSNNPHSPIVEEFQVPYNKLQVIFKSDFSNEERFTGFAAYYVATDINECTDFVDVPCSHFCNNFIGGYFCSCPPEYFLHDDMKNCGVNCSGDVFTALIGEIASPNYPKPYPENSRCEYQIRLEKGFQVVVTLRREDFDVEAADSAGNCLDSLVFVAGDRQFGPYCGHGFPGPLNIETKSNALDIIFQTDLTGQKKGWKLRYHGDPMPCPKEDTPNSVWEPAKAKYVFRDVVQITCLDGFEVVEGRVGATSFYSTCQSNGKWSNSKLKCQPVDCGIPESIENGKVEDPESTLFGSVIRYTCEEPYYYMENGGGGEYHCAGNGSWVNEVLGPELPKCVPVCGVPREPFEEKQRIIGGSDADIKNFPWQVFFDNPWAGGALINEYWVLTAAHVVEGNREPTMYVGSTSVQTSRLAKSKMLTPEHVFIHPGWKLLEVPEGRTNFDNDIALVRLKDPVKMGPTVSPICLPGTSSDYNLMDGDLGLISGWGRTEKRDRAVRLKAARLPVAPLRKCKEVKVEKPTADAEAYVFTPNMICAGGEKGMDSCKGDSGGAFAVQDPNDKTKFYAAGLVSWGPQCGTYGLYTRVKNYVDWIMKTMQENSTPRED
Ki (Cathepsin G),inhibition (Oryctolagus cuniculus),Ki (Coagulation factor X),Ki (Prothrombin),Ki (Kallikrein-6),Ki [7],SMILES,inhibition in vivo at 30 mg/kg (Rattus norvegicus [1]),Activity (Plasma),inhibition in vivo at 30 mg/kg (Rattus norvegicus [2]),inhibition (INH) (Rattus norvegicus [3]),inhibition in vivo at 30 mg/kg (Rattus norvegicus [4]),inhibition (Mus musculus),inhibition (Rattus norvegicus [5]),inhibition (Rattus norvegicus [6])
–,–,–,–,–,–,CC(=O)N[C@H]1CSCc2cc3cc(c2)CSC[C@H](NC(=O)[C@H](CCCCNC(=N)N)NC(=O)[C@H](Cc2ccc(O)cc2)NC(=O)[C@@H]2CCN2C(=O)[C@H](Cc2ccccc2)NC(=O)[C@H](CO)NC1=O)C(=O)N[C@@H](C)CN[C@@H](Cc1cnc[nH]1)C(=O)N[C@@H](CCC(N)=O)C(=O)N[C@@H](CC(=O)O)C(=O)N[C@@H](CC(C)C)C(=O)N[C@H](C(=O)O)CSC3,32%,15%,52%,30%,90%,–,–,–
> 50 µM,inactive,> 50 µM,> 50 µM,> 50 µM,> 50 µM,CC(=O)N[C@H]1CSCc2cc3cc(c2)CSC[C@@H](NC(=O)[C@H](CCCCNC(=N)N)NC(=O)[C@H](Cc2ccc(O)cc2)NC(=O)C2CCN2C(=O)[C@H](Cc2ccccc2)NC(=O)[C@H](CO)NC1=O)C(=O)N[C@@H](C)CN[C@@H](Cc1cnc[nH]1)C(=O)N[C@@H](CCC(N)=O)C(=O)N[C@@H](CC(=O)O)C(=O)N[C@@H](CC(C)C)C(=O)N[C@H](C(=O)O)CSC3 (some centres undefined),–,–,–,–,–,inactive,Dose-dependent effect,Active
